The RNAGym collection of RNA variant scans (doi:10.1126/science.aae0568)
Fewer inactive variants are shown than the library holds.

B1: tRNA (parent)
chain: GUUCCGUUGGCGUAAUGGUAACGCGUCUCCCUCCUAAGGAGAAGACUGCGGGUUCGAGUCCCGUACGGAACG

Variants of: B1
Test: yeast fitness relative to wild type (ratio to wild type); higher = fitter; tRNA-Arg(CCU), competitive growth, 37 C, YPD
Procedure, shortened: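 Variants of the tRNA-Arg(CCU) gene were chemically synthesised with a 3% per-site mutation rate across 69 sites and placed at the native genomic locus in Saccharomyces cerevisiae. Six parallel replicates of the pooled strains were competed in YPD at 37°C for 24 hours, and gene amplicons from the start and end populations were read by 100-nucleotide paired-end sequencing. Darwinian fitness relative to wild type was derived from changes in genotype frequencies. Genotypes required ≥ 100 starting reads, and estimates < 0.5 were set to 0.5.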

| Variant | yeast fitness |
| --- | --- |
| G10A A20U A45U C55U A70C | 0.576 |
| G10A U16C A36G G48C | ≤ 0.5 |
| G10A A20U | 0.786 |
| G10A A20G | 0.649 |
| G10A A36C C66U | ≤ 0.5 |
| G10A A20C G38A G41A A65C | ≤ 0.5 |
| G10A A21G C24A C66U | ≤ 0.5 |
| G10A A20U U35C G48C C60A | ≤ 0.5 |
| G10A G44C A65C G67A | ≤ 0.5 |
| G10A C30U C34U A42G A69C A70G | ≤ 0.5 |
| G10A A21G C22U C55U | ≤ 0.5 |
| G10A C31U C34A A40G A65U | ≤ 0.5 |
| G10A A36C A43U | 0.573 |
| G10A C11U A15G C30U U47C C61G A69C | ≤ 0.5 |
| G10A U16A U64A | 0.544 |
| G10A A43G | 0.65 |
| G10A A43C | 0.811 |
| G10A C27G C33G G41C A65G G68A | ≤ 0.5 |
| G10A C11A A15C C24A C34A C46G G51A | ≤ 0.5 |
| G10A A21U A70C | ≤ 0.5 |
| G10A C49U A69U | ≤ 0.5 |
| G10A C24A A43U G48A | ≤ 0.5 |
| G10A A21G C27U A40U | ≤ 0.5 |
| G10A G23C C61G | ≤ 0.5 |

| Variant | yeast fitness |
| --- | --- |
| G10A A43G G50A | 0.573 |
| G10A C22U C27U C33U A43U U54C | ≤ 0.5 |
| G10A A43U A69C | 0.887 |
| G10A U13A C24U | 0.599 |
| G10A C31A G38C G44A A65G | ≤ 0.5 |
| G10A C29A A45U | ≤ 0.5 |
| G10A A36G G38C | ≤ 0.5 |
| G10A G18C C24U C30G C62U | ≤ 0.5 |
| G10A C31A U32C G41C | ≤ 0.5 |
| G10A U16A C31A G52C | ≤ 0.5 |
| G10A C27G G38A A42G | 0.661 |
| G10A C24G C34U G63C | ≤ 0.5 |
| G10A A57U A65U | ≤ 0.5 |
| G10A C62G | 0.64 |
| G10A C27U | 0.817 |
| G10A C27G | 0.551 |
| G10A G39C | 0.763 |
| G10A A57U U59C | ≤ 0.5 |
| G10A G17C U28C C30G C33G C61A A69U | ≤ 0.5 |
| G10A C29A | 0.574 |
| G10A U19A A40C A42C G68A A70C | ≤ 0.5 |
| G10A C34A | 0.712 |
| G10A U13A C24U A70C | ≤ 0.5 |
| G10A A15U | 0.681 |

| Variant | yeast fitness |
| --- | --- |
| G10A A15C | 0.613 |
| G10A C30G C46U | ≤ 0.5 |
| G10A A21G C30A A42C | ≤ 0.5 |
| G10A C30U U47A | ≤ 0.5 |
| G10A G41A C60G A65G | 0.529 |
| G10A A15U A21C G25C C66U G67U G68A | ≤ 0.5 |
| G10A U13C | 0.658 |
| G10A U13G A36G | 0.52 |
| G10A G25C C49G | 0.603 |
| G10A G39C C62U G63A A70U | ≤ 0.5 |
| G10A G18A C27G A37G G38A | ≤ 0.5 |
| G10A A21U A43U A45U G50C | ≤ 0.5 |
| G10A C33U A65U | ≤ 0.5 |
| G10A C31G G44A G56C | ≤ 0.5 |
| G10A C49A C61U | ≤ 0.5 |
| G10A C24U A36C | ≤ 0.5 |
| G10A A43G G52C U53C G63C | ≤ 0.5 |
| G10A U16A G52A A65U | ≤ 0.5 |
| G10A C61G C66U A69U | ≤ 0.5 |
| G10A G51C G58U | ≤ 0.5 |
| G10A C46U | 0.812 |
| G10A C31A G41C | ≤ 0.5 |
| G10A A36C A45C | 0.634 |
| G10A C22U | 0.647 |

| Variant | yeast fitness |
| --- | --- |
| G10A G25A C29G C31U | ≤ 0.5 |
| G10A C33U A40G C55G A65C | ≤ 0.5 |
| G10A G44A U54C C61U A69C | 0.638 |
| G10A A21G C22A C31A A40G C46G | ≤ 0.5 |
| G10A C31U A37G | 0.796 |
| G10A U16A G38A U64C | ≤ 0.5 |
| G10A G25A G41C U54G C61U | 0.551 |
| G10A U13C A40C | ≤ 0.5 |
| G10A C30U C34U A42G A57C | ≤ 0.5 |
| G10A A21C G52C | ≤ 0.5 |
| G10A A15G A42C G50C | ≤ 0.5 |
| G10A A36G U59C A70G | ≤ 0.5 |
| G10A A21G A65U A69C | 0.777 |
| G10A C29A A57C U59A | ≤ 0.5 |
| G10A C22G C27U G56A C66G | 0.504 |
| G10A C24A C49G G58C | ≤ 0.5 |
| G10A A69C A70C | ≤ 0.5 |
| G10A C22A A43G C55A | ≤ 0.5 |
| G10A C55G C60A C66A A69U | ≤ 0.5 |
| G10A U16A G38C G41C A65G | ≤ 0.5 |
| G10A U13A C24A C55G C62U | ≤ 0.5 |
| G10A G17C C30G C33G C61A A69U A70G | ≤ 0.5 |
| G10A A37G | 0.551 |
| G10A A37C | 0.741 |

| Variant | yeast fitness |
| --- | --- |
| G10A A37U | 0.622 |
| G10A C27A A36U A37U G48C C61G A69U | 0.576 |
| G10A U13G C27U C46G G67A | ≤ 0.5 |
| G10A A43G G56U A69G | ≤ 0.5 |
| G10A C11G G44A C49G A65U | ≤ 0.5 |
| G10A A15C C34A C49U C61G | 0.603 |
| G10A G18A C33U A37C A40U | ≤ 0.5 |
| G10A A20U C30A C62U | ≤ 0.5 |
| G10A C60G A70U | ≤ 0.5 |
| G10A G18A C27G A37G G38A A57U | ≤ 0.5 |
| G10A C29G C34G | ≤ 0.5 |
| G10A G48C G67C | 0.56 |
| G10A U19A G41C C66U | 0.617 |
| G10A A15U A21C G25C C62A | ≤ 0.5 |
| G10A A36U A43G | 0.607 |
| G10A C11U | 0.777 |
| G10A C11G | 0.565 |
| G10A C27G C60A | ≤ 0.5 |
| G10A C60A | 0.691 |
| G10A A37C A42G | ≤ 0.5 |
| G10A G17A U35G A36G A40C A57C C62A | ≤ 0.5 |
| G10A C33U A45U G48C U64A | ≤ 0.5 |
| G10A C24G G39C C66U | ≤ 0.5 |
| G10A C29A C34G A43C | 0.68 |

| Variant | yeast fitness |
| --- | --- |
| G10A G48C | 0.733 |
| G10A C33G A43G G58A G67A A69U | 0.543 |
| G10A G18A A36G | ≤ 0.5 |
| G10A C29A U35A G56A G67C | ≤ 0.5 |
| G10A G12C C31U U53C A70C | ≤ 0.5 |
| G10A G17A G39C A45C C49G | ≤ 0.5 |
| G10A A15C C34A G56A | ≤ 0.5 |
| G10A C24A C33U A57U U59G | ≤ 0.5 |
| G10A A21G G67C | 0.617 |
| G10A A65U G68A | ≤ 0.5 |
| G10A A14U U19A G23C C29A C66A | ≤ 0.5 |
| G10A G17C C22U C30G C33G C61A A69U | ≤ 0.5 |
| G10A G41A | 0.661 |
| G10A G41C | 0.717 |
| G10A A21C C22A G25C G38A U59A C60U | ≤ 0.5 |
| G10A C33U U59C | ≤ 0.5 |
| G10A A15C A45C C49G | 0.553 |
| G10A A20G A40C A42C | ≤ 0.5 |
| G10A G17C C30G C33G G48A C61A A69U | ≤ 0.5 |
| G10A C30U C33G U64C | 0.662 |
| G10A A15G G38C | ≤ 0.5 |
| G10A C24U C49U | 0.53 |
| G10A C24A C29G U35A A36U | ≤ 0.5 |
| G10A U19C A36G G48A C49G | ≤ 0.5 |

| Variant | yeast fitness |
| --- | --- |
| G10A C30U C33G | 0.538 |
| G10A G23C C29U A36C C49G | 0.53 |
| G10A G63A | 0.698 |
| G10A G17A A36G A40C A57C C62A | ≤ 0.5 |
| G10A A21U | 0.609 |
| G10A A21C | 0.693 |
| G10A A21G | 0.878 |
| G10A U16A U32C A65G | ≤ 0.5 |
| G10A A45U | 0.673 |
| G10A A45C | 0.66 |
| G10A G44A U54C C61U G67A | ≤ 0.5 |
| G10A C30A C62A | ≤ 0.5 |
| G10A G23A U35G | ≤ 0.5 |
| G10A U13C A21U | ≤ 0.5 |
| G10A A15C G39C | ≤ 0.5 |
| G10A A37U G39A A57U | ≤ 0.5 |
| G10A G38C A57G | ≤ 0.5 |
| G10A C24A G52U | ≤ 0.5 |
| G10A C24A A43C | ≤ 0.5 |
| G10A A15U A70G | ≤ 0.5 |
| G10A G52A A69U | ≤ 0.5 |
| G10A G25A | 0.862 |
| G10A G23C C29U A36C A57U G63A | ≤ 0.5 |
